Series [1] deals with T1, Toll-like receptor 4 (Homo sapiens, UniProt O00206). In words: Inhibition of human TLR4 expressed in HEK-Blue cells assessed as decrease in LPS-induced TLR4 response incubated for 1 hr followed by LPS stimulation and further incubated for 22 hrs by cell based reporter assay. For orientation: A reporter such as luciferase makes a cellular process visible.
Series [2] has as its target T1, Toll-like receptor 4. Description: Inhibition of human TLR4 expressed in HEK-Blue cells assessed as decrease in LPS-induced TLR4 response at 15 uM incubated for 1 hr followed by LPS stimulation and further incubated for 22 hrs by cell based reporter assay. A digest of the protocol:
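HEK TLR4 reporter cells exposed to compound across a concentration range, then stimulated with LPS. Read-out is optical density at 650 nm. Complete suppression was defined as the OD650 of cells given racemic reference inhibitor at 15 μM. IC50 values were derived from the concentration-response data.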

Series [3] is described as follows: Stability of compound in phosphate buffered saline containing 5% DMSO at 0.01 mg/ml at pH 7.4 by HPLC analysis. Type of series: physicochemical. The conditions noted are these: buffer. The method in brief:
(§1)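 Incubation at 37 °C in phosphate buffered saline, pH 7.4, containing 5% DMSO. Aqueous stability was followed over time.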

A short description of series [4]: Stability of compound in phosphate buffered saline containing 5% DMSO assessed as compound remaining at 0.01 mg/ml at pH 7.4 measured after 1 day by HPLC analysis. The following applies: read-out: Stability. The format is physicochemical. The method in brief:
as §1

In series [5] the target is T2, Oxygen-insensitive NAD(P)H nitroreductase (Escherichia coli K-12, UniProt P38489).
T2 sequence (P38489 whole entry): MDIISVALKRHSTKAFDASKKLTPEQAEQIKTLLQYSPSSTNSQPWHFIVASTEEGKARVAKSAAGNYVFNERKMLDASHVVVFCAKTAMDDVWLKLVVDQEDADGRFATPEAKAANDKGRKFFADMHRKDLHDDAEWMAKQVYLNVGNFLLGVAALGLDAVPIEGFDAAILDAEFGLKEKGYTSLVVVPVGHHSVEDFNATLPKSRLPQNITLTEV
Description: Prodrug conversion in PBS containing 5% DMSO assessed as Escherichia coli nitroreductase-mediated activation by measuring increased consumption of prodrug at 0.01 mg/ml at pH 7.4 in presence of […] by HPLC analysis. The following applies: isolated protein. The method in brief:
(§2)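 Nitroreductase from E. coli (2 units/mL) with NADPH (1 mg/mL) in PBS, pH 7.4, containing 5% DMSO. The reaction was monitored by HPLC.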

Series [6] addresses T2, Oxygen-insensitive NAD(P)H nitroreductase. In words: Prodrug conversion in PBS containing 5% DMSO assessed as Escherichia coli nitroreductase-mediated activation by measuring release of ethyl (6R)-6-[(2-chloro-4-fluorophenyl)sulfamoyl]cyclohexene-1-carboxylate parent drug at 0.01 mg/ml at pH 7.4 in presence of […] by HPLC analysis. The conditions noted are these: isolated protein. A digest of the protocol: as §2

For series [7] the target is unchanged. In words: Prodrug conversion in PBS containing 5% DMSO assessed as Escherichia coli nitroreductase-mediated activation by measuring reduced amine intermediate metabolite formation at 0.01 mg/ml at pH 7.4 in presence of […] by HPLC analysis. The format is ADME. The following applies: isolated protein. A digest of the protocol: as §2

T1 sequence (O00206 whole entry): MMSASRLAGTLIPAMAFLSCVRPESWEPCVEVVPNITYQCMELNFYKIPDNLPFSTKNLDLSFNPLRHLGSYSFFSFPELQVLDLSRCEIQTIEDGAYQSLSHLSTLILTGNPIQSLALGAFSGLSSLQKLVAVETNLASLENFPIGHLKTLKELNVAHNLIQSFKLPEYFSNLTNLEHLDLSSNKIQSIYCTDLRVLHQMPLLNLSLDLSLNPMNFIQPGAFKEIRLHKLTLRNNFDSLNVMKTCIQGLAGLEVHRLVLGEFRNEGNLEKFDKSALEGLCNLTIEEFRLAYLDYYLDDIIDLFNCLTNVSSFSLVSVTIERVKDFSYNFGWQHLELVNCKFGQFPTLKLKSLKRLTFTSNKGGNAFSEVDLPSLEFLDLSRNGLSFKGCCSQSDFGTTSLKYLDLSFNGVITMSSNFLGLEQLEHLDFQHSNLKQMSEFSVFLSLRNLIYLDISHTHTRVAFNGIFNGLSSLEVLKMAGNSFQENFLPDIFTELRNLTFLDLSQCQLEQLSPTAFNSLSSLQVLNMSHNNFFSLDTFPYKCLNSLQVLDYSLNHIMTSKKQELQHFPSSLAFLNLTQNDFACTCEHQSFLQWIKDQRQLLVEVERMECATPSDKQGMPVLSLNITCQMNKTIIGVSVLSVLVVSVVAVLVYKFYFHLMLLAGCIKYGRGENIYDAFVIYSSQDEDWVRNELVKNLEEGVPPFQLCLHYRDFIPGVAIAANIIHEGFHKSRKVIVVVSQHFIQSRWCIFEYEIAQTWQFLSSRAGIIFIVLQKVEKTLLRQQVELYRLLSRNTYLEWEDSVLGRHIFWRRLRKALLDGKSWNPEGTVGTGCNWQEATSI

For `CCOC(=O)C1=CCCCC1S(=O)(=O)Nc1ccc(F)cc1Cl` (racemic), the half-maximal inhibitory concentration (IC50) on Toll-like receptor 4 [1] amounted to 40 nM. Also, the inhibition on Toll-like receptor 4 [2] worked out at 100%.
On to `C#CCOC(=O)N(c1ccc(F)cc1Cl)S(=O)(=O)C1CCCC=C1C(=O)OCC` (racemic), for which the Stability result in series [3] was “Unstable”. Further, the remaining at 24 h, 0.01 mg/ml in series [4] was 25%.
With `C#CCN(c1ccc(F)cc1Cl)S(=O)(=O)C1CCCC=C1C(=O)OCC` (racemic), in series [3], the Stability entry is given as “Stable”.
In the case of `CCOC(=O)C1=CCCCC1S(=O)(=O)N(Cc1ccc([N+](=O)[O-])cc1)c1ccc(F)cc1Cl` (racemic), the Stability entry in series [3] was “Stable”. Further, the Drug metabolism result in series [5], in series [6] and in series [7] was “Metabolite_Detected” in each case.
As for `CCOC(=O)C1=CCCCC1S(=O)(=O)N(C(=O)OCc1ccc([N+](=O)[O-])cc1)c1ccc(F)cc1Cl` (racemic), the Stability entry in series [3] is “Unstable”. Moreover, the remaining at 24 h, 0.01 mg/ml in series [4] was found to be 85%. Further, the Drug metabolism result in series [5] is “Metabolite_Detected”; in series [6] it was “Metabolite_Detected”; in series [7] it was “Metabolite_Notdetected”.

The term IC50 denotes the midpoint of a concentration-inhibition curve. A word on the inhibition: it is the share of the control response that was lost under treatment.

The record behind these values is ChEMBL document CHEMBL4373749, “Design and Catalyzed Activation of Tak-242 Prodrugs for Localized Inhibition of TLR4-Induced Inflammation” (ACS Med Chem Lett, 2020).
